Data on 18 molecules can be found in ChEMBL document CHEMBL1123427, “Synthesis of thyrotropin-releasing hormone analogues. 2. Tripeptides structurally greatly differing from TRH with high central nervous system activity” (1986).

Molecules are shown by their SMILES. Residues, ends and D or L forms follow the SMILES beside them.

For experiment [1], the species on record is Rattus norvegicus. As to the kind of experiment: Thyrotropin releasing activity (TSH) was evaluated by measuring the TSH response to the compound by radioimmunoassay in two doses in the rat; np denotes Slightly significant but not parallel TSH response to the lower and upper dose s used. Format: functional, organism-based. In short, it runs like this: (§1)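 Rat two-point assay at 1 and 10 μg. TSH response is measured by radioimmunoassay. Compounds are dissolved in physiological saline (5 mL/kg), and controls receive the same volume of saline. n = 10 animals per treatment. Significance is given as p < 0.01 and p < 0.001.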

The test system of experiment [2] is Rattus norvegicus. As to the kind of experiment: Ability of 80 mg/kg to inhibit the cataleptic effect of haloperidol in rat. The class given is functional.
The species named for another experiment is Mus musculus. The experiment can be described thus: Reduction of hexobarbital induced sleeping time in mice. The class given is functional.
The species named for experiment [3] is Rattus norvegicus. As to the kind of experiment: Thyrotropin releasing activity (TSH) was evaluated by measuring the TSH response to the compound by radioimmunoassay in two doses in the rat. The class given is functional. In short, it runs like this: as §1
Experiment [4] is filed under the species Rattus norvegicus. The experiment can be described thus: Doses that inhibited cataleptic effect of haloperidol in rat by 50%. Format: functional.
The species entered for experiment [5] is Rattus norvegicus. As to the kind of experiment: Dose that inhibited cataleptic effect of haloperidol in rat by 50%. The class given is functional.
The subject of experiment [6] is Rattus norvegicus. The experiment can be described thus: Ability of 80 mg/kg to inhibit the cataleptic effect of haloperidol in rat; Potentiating effect. The class given is functional, organism-based. Conditions: at 80 mg/kg. Set-up: dose 80 mg/kg.

`CCC[C@H](NC(=O)[C@@H]1CCCC(=O)N1)C(=O)N1CSC[C@@H]1C(N)=O`: the Activity entry in the experiment filed under Rattus norvegicus [1] was “Slightly significant but not parallel”.
With `CC(=O)N1CCC[C@H]1C(=O)N[C@@H](CC(C)C)C(=O)N1CCC[C@H]1C(N)=O` (Ac-Pro-Leu-Pro-NH2), in the experiment with Rattus norvegicus [2], testing at 80 mg/kg gave an inhibition in vivo of 0%. For the same molecule, in the experiment filed under Mus musculus, the Sleeping time was 37.6 min.
With `CC(C)C[C@H](NC(=O)[C@@H]1CNC(=O)N1)C(=O)N1CCC[C@H]1C(N)=O`, the inhibition in vivo at 80 mg/kg in the experiment on Rattus norvegicus [2] is 40%. The molecule also came in with a Sleeping time in the experiment filed under Mus musculus of 25.8 min. The molecule further showed an Activity in the experiment listed under Rattus norvegicus [3] of 0%.
Regarding `CC(C)C[C@H](NC(=O)[C@@H]1CCCC(=O)N1)C(=O)N1CCC[C@H]1C(N)=O` [POSATIRELIN], the 50% effect level in the experiment filed under Rattus norvegicus [4] (ED50) was put at a dose of 23.5 mg/kg. In the experiment listed under Mus musculus, the Sleeping time was 16.4 min. Moreover, the Activity in the experiment listed under Rattus norvegicus [3] is listed as 2.7%.
`CCC[C@H](NC(=O)[C@@H]1CCC(=O)N1)C(=O)N[C@H](CCSC)C(N)=O`: 80 mg/kg produced 20% inhibition in vivo in the experiment on Rattus norvegicus [2]. Moreover, in the experiment filed under Mus musculus, the Sleeping time was found to be 46.1 min. The molecule further came in with an Activity in the experiment filed under Rattus norvegicus [3] of 0%.
In turn, `CC(C)C[C@H](NC(=O)[C@@H]1CSCN1)C(=O)N1CCC[C@H]1C(N)=O` (HELM PEPTIDE1{[O=C([C@@H]1CSCN1)[*:2]].L.P.[am]}$$$$V2.0) displayed an inhibition in vivo at 80 mg/kg with Rattus norvegicus [2] of 0%. For the same molecule, the Sleeping time in the experiment listed under Mus musculus was 35 min. In the experiment filed under Rattus norvegicus [3], this molecule returned an Activity of 0%.
For the molecule `NC(=O)[C@@H]1CCCN1C(=O)[C@H](Cc1c[nH]cn1)NC(=O)[C@@H]1CCC(=O)N1` [PROTIRELIN], 80 mg/kg produced 40% inhibition in vivo with Rattus norvegicus [2]. Further, the Sleeping time in the experiment listed under Mus musculus was determined as 24.8 min. In addition, the Activity in the experiment filed under Rattus norvegicus [3] is 100%.
The molecule `CC(C)C[C@H](NC(=O)[C@@H]1CCC(=O)N1)C(=O)NCC(N)=O` (HELM PEPTIDE1{[Glp].L.G.[am]}$$$$V2.0) displayed an inhibition in vivo at 80 mg/kg with Rattus norvegicus [2] of 0%. The molecule also displayed a Sleeping time in the experiment listed under Mus musculus of 35.8 min.
For the molecule `CCC[C@H](NC(=O)[C@@H]1CCC(=O)N1)C(=O)N1CSC[C@H]1C(N)=O` (HELM PEPTIDE1{[Glp].[Nva].[O=C([C@@H]1CSCN1[*:1])[*:2]].[am]}$$$$V2.0), in the experiment listed under Rattus norvegicus [5], it took a dose of 56 mg/kg to reach the 50% effect level (ED50). In the experiment listed under Mus musculus, this molecule registered a Sleeping time of 26.4 min. Besides, the Activity in the experiment listed under Rattus norvegicus [3] worked out at 0%.
For `CCC[C@H](NC(=O)[C@@H]1CCC(=O)N1)C(=O)N[C@@H](CC(C)C)C(N)=O` (HELM PEPTIDE1{[Glp].[Nva].L.[am]}$$$$V2.0), the inhibition in vivo at 80 mg/kg in the experiment on Rattus norvegicus [2] turned out to be 20%. The molecule further had a Sleeping time in the experiment listed under Mus musculus of 43 min. For the same molecule, in the experiment listed under Rattus norvegicus [3], the Activity was 0%.
With `CC(C)C[C@H](NC(=O)[C@@H]1CCC(=O)N1)C(=O)N1CSC[C@H]1C(N)=O` (HELM PEPTIDE1{[Glp].L.[O=C([C@@H]1CSCN1[*:1])[*:2]].[am]}$$$$V2.0), it took a dose of 31.4 mg/kg to reach the 50% effect level in the experiment filed under Rattus norvegicus [5] (ED50). This molecule also displayed a Sleeping time in the experiment listed under Mus musculus of 17.2 min. The Activity in the experiment listed under Rattus norvegicus [3] is listed as 0%.
`CCC[C@H](NC(=O)[C@@H]1CCCC(=O)N1)C(=O)N1CCC[C@H]1C(N)=O`: the 50% effect level in the experiment filed under Rattus norvegicus [5] (ED50) was put at a dose of 10.6 mg/kg. In the experiment listed under Mus musculus, this molecule yielded a Sleeping time of 19.7 min. The molecule also showed an Activity in the experiment filed under Rattus norvegicus [3] of 0%.
Turning to `CCC[C@H](NC(=O)[C@@H]1CCC(=O)N1)C(=O)N[C@H](C(N)=O)[C@@H](C)CC` (HELM PEPTIDE1{[Glp].[Nva].I.[am]}$$$$V2.0), the inhibition entry with Rattus norvegicus [6] was “Potentiating effect”. The Sleeping time in the experiment filed under Mus musculus turned out to be 47.7 min. In addition, in the experiment filed under Rattus norvegicus [3], the Activity is 0%.
Turning to `CC(C)C[C@H](NC(=O)[C@@H]1CCC(=O)N1)C(=O)N1CCCC[C@H]1C(N)=O` (HELM PEPTIDE1{[Glp].L.[O=C([C@@H]1CCCCN1[*:1])[*:2]].[am]}$$$$V2.0), the 50% effect level in the experiment listed under Rattus norvegicus [5] (ED50) was put at a dose of 38.5 mg/kg. Moreover, the Sleeping time in the experiment filed under Mus musculus is 16.6 min. For the same molecule, in the experiment filed under Rattus norvegicus [3], the Activity stood at 7.2%.
The molecule `CCC[C@H](NC(=O)[C@@H]1CCCC(=O)N1)C(=O)N1CSC[C@H]1C(N)=O` showed an ED50 in the experiment listed under Rattus norvegicus [5] of 60.3 mg/kg. In addition, in the experiment listed under Mus musculus, the Sleeping time stood at 23.6 min.
In the experiment with Rattus norvegicus [2], `CC(C)C[C@H](NC(=O)[C@@H]1CCCN1)C(=O)N1CCC[C@H]1C(N)=O` (H-Pro-Leu-Pro-NH2) had an inhibition in vivo at 80 mg/kg of 0%. Further, in the experiment listed under Rattus norvegicus [1], the Activity entry was “Slightly significant but not parallel”. The same molecule registered a Sleeping time in the experiment filed under Mus musculus of 65.6 min.
Consider `CC(C)C[C@H](NC(=O)[C@@H]1CCC(=O)O1)C(=O)N1CCC[C@H]1C(N)=O`, for which the inhibition in vivo at 80 mg/kg in the experiment with Rattus norvegicus [2] is 40%. The molecule also gave a Sleeping time in the experiment listed under Mus musculus of 36.8 min.
In the case of `CC(C)C[C@H](NC(=O)[C@@H]1CCC(=O)N1)C(=O)N1CCCC[C@H]1C(=O)O` (HELM PEPTIDE1{[Glp].L.[O=C(O)[C@@H]1CCCCN1[*:1]]}$$$$V2.0), the inhibition in vivo at 80 mg/kg in the experiment with Rattus norvegicus [2] was found to be 20%. The Activity entry in the experiment filed under Rattus norvegicus [1] is “Slightly significant but not parallel”. In addition, in the experiment listed under Mus musculus, the Sleeping time was determined as 33.3 min.

What is called inhibition in vivo is the share of the control response that was lost under treatment. Low values mean little suppression, high ones strong suppression. One may read the ED50 as the dose at which the effect has come halfway, by size or by number of responders.
